Legend:
[1] = test system: T. brucei brucei 449 (strain: Lister 427, bloodstream form); assay: Trypanosome cell survival assay; assay type: cell-based; settings: Trypanosoma brucei, 24 h, read-out: EC50 (24 h)
[2] = biological target: T1, Tpx WT/inhibitor complex (Trypanosoma brucei brucei, UniProt O77404); assay: SEC-MALS of Tpx/inhibitor complexes; assay type: binding, T. brucei; settings: SEC-MALS at 100 μM protein concentration
T1 sequence (O77404 with tags, fused parts or gaps): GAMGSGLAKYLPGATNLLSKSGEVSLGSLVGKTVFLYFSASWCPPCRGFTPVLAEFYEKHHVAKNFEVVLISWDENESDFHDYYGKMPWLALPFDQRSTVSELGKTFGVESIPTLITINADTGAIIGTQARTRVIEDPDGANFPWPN
In short: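 Covalent complexes were formed as for ITC (TCEP-reduced Tpx, 3-fold excess inhibitor, 30 min, 25 °C) and SEC-purified. 100 µM complex was run on Superdex 75 10/300 in 25 mM NaPi pH 7.5, 150 mM NaCl at 0.5 ml/min, room temperature. Molar mass came from multi-angle light scattering plus refractive index detection, using a Zimm model.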

Question: Which EC50 [1] does the source give for `O=c1[nH]c(CCl)nc2scc(-c3ccc(C(F)(F)F)cc3)c12` [CtFT, 2-(Chloromethyl)-5-(4-(trifluoromethyl)phenyl)thieno[2,3-d]pyrimidin-4(3H)-one] here?
Answer: 2200 ± 600 nM

Question: And the “oligomeric state of Tpx/inhibitor complex” value [2]?
Answer: remained monomeric

Question: With `O=c1[nH]c(CCl)nc2scc(-c3ccccc3)c12` [CPT, 2-(Chloromethyl)-5-phenylthieno[2,3-d]pyrimidin-4(3H)-one] as the molecule, how does the EC50 [1] read?
Answer: 600 ± 300 nM

Reference: article PMC12324215 (bioRxiv, 2025)
